The list is not random: actives were taken first. Their share in the collection is about 4.4%.
EBI2 antag – EBI2 receptor antagonists, beta-arrestin recruitment, primary screen, cell-based, luminescence, 7a,25-OHC stimulation, uHTS; inhibition, % at 5 µM; actives 0.81% (n = 360,000); 7a,25-OHC stimulated; G-protein coupled receptor 183 (Homo sapiens), P32249; in the data active means inhibition above about 38%;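 further: enzyme fragment complementation signal reports receptor beta-arrestin coupling in cells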
Target sequence (P32249 whole entry, looked up, the tested form may be a part): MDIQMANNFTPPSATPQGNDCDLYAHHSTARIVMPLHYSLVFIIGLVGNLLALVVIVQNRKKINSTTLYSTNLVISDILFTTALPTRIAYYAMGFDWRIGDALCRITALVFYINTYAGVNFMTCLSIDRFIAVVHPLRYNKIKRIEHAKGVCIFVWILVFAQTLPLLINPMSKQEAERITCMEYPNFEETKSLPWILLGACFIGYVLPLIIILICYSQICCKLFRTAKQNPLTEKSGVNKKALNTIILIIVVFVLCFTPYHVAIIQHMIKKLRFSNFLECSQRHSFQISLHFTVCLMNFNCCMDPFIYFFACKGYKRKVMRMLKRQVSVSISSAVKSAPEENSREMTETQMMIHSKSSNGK
GRIN3A LBD mod – binders of NR3A ligand-binding domain, primary screen, biophysical, differential scanning fluorimetry, uHTS | NR3A LBD differential scanning fluorimetry, Tm shift; 0% = protein alone, 100% = glycine-bound protein | Tm shift relative to glycine control, % at 25 µM | actives 2.5% (n = 340,000) | AID 1259313, 2017;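 active means melting temperature shift of at least 10% of the positive control shift, at one fixed dose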
MPTP inh – mitochondrial permeability transition pore inhibitors, primary screen, biochemical, isolated mouse mitochondria, absorbance. AID 602449, 2012. Ca2+ swelling absorbance, 30 min. inhibition, % at 10 µM. actives 1.4% (n = 360,000);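 active means inhibition of 50% or more, scaled per plate between neutral and stimulator controls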
SENP1 FRET inh – human SENP1 catalytic domain inhibitors, primary screen, biochemical, FRET, uHTS | Sentrin-specific protease 1 (Homo sapiens), Q9P0U3 | recombinant SENP1 catalytic domain, CyPet-SUMO1-YPet FRET cleavage | inhibition, % at 10 µM | actives 0.21% (n = 360,000) | AID 624204, 2012;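 active means inhibition at least 30% at 10 µM, raw YFP signal under a set limit, fluorescence ratio 0.5 to 1.5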
Target sequence (Q9P0U3 419-644 limits assumed): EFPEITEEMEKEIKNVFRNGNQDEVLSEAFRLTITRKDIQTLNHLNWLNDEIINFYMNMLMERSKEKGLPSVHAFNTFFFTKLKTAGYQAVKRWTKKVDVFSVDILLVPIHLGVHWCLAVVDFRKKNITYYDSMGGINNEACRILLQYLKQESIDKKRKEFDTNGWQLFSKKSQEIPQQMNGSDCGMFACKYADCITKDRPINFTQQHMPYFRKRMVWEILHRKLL
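Controls: no-enzyme wells low, DMSO-plus-enzyme wells high control. Test system: human recombinant His6-tagged SENP1 catalytic domain enzyme. Reagent: SFCypet-SUMO1-SFYpet FRET protein substrate, 25 nM final. Doses: one dose per compound, 10 µM, 0.5% DMSO. Detection: FRET, CFP and YFP emission. Timing: 50 min reaction at room temperature.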
Numbers stand for hits; i = inactive; nt = not tested or not shown.

SMILES	EBI2 antag	GRIN3A LBD mod	MPTP inh	SENP1 FRET inh
O=C(Nc1ccccc1)c1cc2ccc3ccccc3c2s1	i	33	i	i
O=C(O)c1cccc2c1C(=O)c1ccc(-c3ccc(F)cc3OCc3ccccc3)cc1S2(=O)=O	i	13	i	i
CC(=O)C1=C(c2cccc([N+](=O)[O-])c2)N(C(C)=O)n2c(C)nnc2S1	58	i	i	i
O=C(N/N=C/c1cccnc1)c1cccc(NC(=O)c2ccc(Cl)cc2)c1	i	16	i	i
COc1cc(NC(=O)c2nccnc2N)cc(C(=O)Nc2cccc(C(F)(F)F)c2)c1	i	i	i	i
Cc1ccc(C(=O)O)cc1-c1ccc(C=C2C(=O)c3ccccc3C2=O)o1	i	10.1	i	i
CCCc1nc2c(=O)n(C)c(=O)[nH]c2n1CCC	i	14	i	i
COc1ccc(OCc2nnnn2-c2ccccc2)cc1	i	i	i	i
Cn1ncc(Br)c1C(=O)Nc1ccc(Cl)cn1	i	13.1	i	i
O=C(CCCCCN1C(=O)CCC1=O)Nc1ccc(Br)cc1F	i	11	i	i
CC(C)N(C)c1ncnc2c1ncn2[C@H]1CN(Cc2ccccc2)C[C@@H](CO)O1	i	nt	i	i
Cc1ccc(NC(=O)CSc2nnc(NC(=O)C3CC3)s2)cc1C	i	21	i	i
Cc1ccc(Cl)cc1N1CCN(CC(=O)NC2CCCc3ccccc32)CC1 (stereo unspecified)	i	10	i	i
N#Cc1c(N)n(-c2ccccc2)c(=O)c2cc([N+](=O)[O-])ccc12	i	25	i	i
O=C(COc1ccc(Br)cc1)NCC1COc2ccccc2O1 (stereo unspecified)	i	i	i	i
COc1ccc(C2CC(c3cccc(Br)c3)=NN2c2ccc(S(N)(=O)=O)cc2)cc1 (stereo unspecified)	i	27	i	i
O=C(O)c1cc2c(ccc3ccccc32)o1	i	i	i	i
COc1ccc(O)c(CN2CCC(n3nccc3NC(=O)CCOc3ccccc3)CC2)c1	i	i	i	i
CCOc1ccc(/C=N/NC(=O)c2[nH]c3ccc(C)cc3c2C)cc1	i	26.2	i	i
N#CC(C#N)=C1C=CC=CN1/C(=C\c1ccco1)C(=O)c1ccc(-c2ccccc2)cc1	i	i	i	i
CN(C)/C=C/C(=O)/C=C/c1ccc(Cl)cc1	i	i	i	i
COc1ccc(C(=O)NCC(=O)OCc2ccc([N+](=O)[O-])cc2)cc1	i	i	i	i
COc1cccc(NC(=O)CSc2nnc(NC(=O)c3ccco3)s2)c1	i	i	i	i
CCCc1cc(-c2nc(N)ncc2-c2ccc3c(c2)OCCCO3)c(O)cc1OC	78	i	i	i
C[C@@H]1CN([C@@H](C)CO)C(=O)c2cc(C#Cc3cccc(F)c3)cnc2O[C@@H]1CN(C)CC1CCOCC1	i	nt	i	i
SMILES	EBI2 antag	GRIN3A LBD mod	MPTP inh	SENP1 FRET inh
CC(=O)c1ccc(NC(=O)CSc2nnc(NC(=O)C3CC3)s2)cc1	i	25	i	i
CCOC(=O)C(Cc1ccc(O)cc1)NC(=O)CNC(=O)C(CC(C)C)NC(=O)OC(C)(C)C (stereo unspecified)	i	i	i	i
O=C(C1CCCO1)N1CCN(c2ccc(F)cc2)CC1 (stereo unspecified)	i	i	i	i
Nc1cc(-c2ccc(Br)cc2)[nH]n1	i	12	i	i
C=CCNC(=O)c1cccc(C(F)(F)F)c1	i	i	i	i
O=C(O)c1ccccc1S(=O)(=O)NCC(O)COC1CCCCC1 (stereo unspecified)	i	i	i	i
N#Cc1c(N)[nH]c2ccc(Sc3ccccc3)cc12	i	109	i	i
COc1cccc(OC)c1OCCCOc1ccc(C)cc1Br	i	10	i	i
CCOC(=O)C1CCCN(C(=O)c2ccc(C)cc2O)C1 (stereo unspecified)	i	i	i	i
CCc1nnc(NC(=O)CSc2ccc(-c3ccc(-n4cccn4)cc3)nn2)s1	i	34.6	i	i
Cc1cc(NC(=O)/C=C/c2cccc(F)c2)n(-c2nc3ccccc3[nH]2)n1	i	i	i	i
CCOc1ccc(/C=N/NC(=O)Cn2ccnc2C)cc1	i	i	i	i
Cc1ccc(NS(=O)(=O)c2ccc(NC(=O)C(C)Sc3ccc(Cl)cc3)cc2)c(C)c1 (stereo unspecified)	i	13.4	i	i
NS(=O)(=O)c1ccc2nc(NC(=O)c3ccc4c(c3)OCCO4)sc2c1	i	i	i	i
COc1ccc(-c2noc(CNC(=O)c3ccoc3C)n2)cc1OC	i	i	i	i
CCSC1=NC2(CCCCC2)Nc2sc3c(c21)CCCC3	i	i	i	i
COc1ccc(NS(=O)(=O)c2ccc(C)c(C(=O)N3CC(C)OC(C)C3)c2)cc1 (stereo unspecified)	i	11	i	i
CCOC(=O)C1CCN(CC(O)COCc2cccs2)CC1 (stereo unspecified)	i	i	i	i
CC(Sc1nnc(-c2ccco2)n1C)C(=O)Nc1nccs1 (stereo unspecified)	i	20.8	i	i
COc1ccc2cc(C(=O)Nc3ccccc3)sc(=O)c2c1OC	i	22	i	i
CCc1nnc(NC(=O)CSc2ccc(-c3nc4ccccc4[nH]3)cn2)s1	i	19.0	i	i
O=[N+]([O-])c1ccc(/C=N/N2CCN(Cc3ccccc3)CC2)cc1	i	i	i	i
O=C(Nc1ccc(O)cc1)c1c(O)c2c([nH]c1=O)CCCC2	i	15	i	i
Cc1ccc(OCC(O)Cn2c(=N)n(CCN3CCCCC3)c3ccccc32)cc1 (stereo unspecified)	i	i	i	i
O=C(NCC1CCCO1)c1cccc(Oc2ccc([N+](=O)[O-])cc2Cl)c1 (stereo unspecified)	i	i	i	i
SMILES	EBI2 antag	GRIN3A LBD mod	MPTP inh	SENP1 FRET inh
COc1ccc([C@H]2Oc3cc(O)cc(O)c3C(=O)C2[C@@H]2C(=O)c3c(O)cc(O)cc3O[C@@H]2c2ccc(OC)cc2)cc1 (stereo partly specified)	nt	28	nt	nt
O=C(NC(=S)Nc1ccc(N2CCOCC2)cc1)c1ccc(Cl)cc1	i	i	i	i
CCC(CC)c1nnc(NC(=O)c2ccc(N3CCCCC3)c([N+](=O)[O-])c2)s1	i	i	i	i
COc1ccc(NC2CCCN(C(=O)CN3C(=O)c4ccccc4C3=O)C2)cc1OC (stereo unspecified)	i	i	i	i
COc1ccccc1Cn1c(C)nc2ccccc21	i	i	i	i
CCS(=O)(=O)c1ncc(Cl)c(C(=O)Nc2ccc(C)cc2)n1	52.6	i	i	i
COc1ccccc1NC(=S)N1CCC(NC(=O)c2ccco2)CC1	i	i	i	i
CC(C)C[C@@H](CN1CCCC1CN1C(=S)NC[C@@H]1Cc1ccc(O)cc1)N1C[C@H](Cc2ccc(O)cc2)N(CC2CCCCC2)C1=S (stereo partly specified)	i	33	i	i
CC(=O)c1cccc(OCC(O)CNCCc2ccc(Cl)cc2)c1 (stereo unspecified)	i	i	i	i
CC(=O)NN1C(=O)/C(=C\c2ccc(O)cc2)SC1=S	i	i	i	55
Cc1c(/C=N/NC(=O)c2ccc(O)cc2)c2ccccn2c1C(=O)c1ccc(F)cc1	i	18	i	i
O=C(CSc1ccc(-c2ccc(F)cc2)nn1)NC1CCCCC1	i	i	i	i
Cc1cc(C)cc(NS(=O)(=O)c2ccc(NC(=S)NC(=O)c3cccs3)cc2)c1	i	23.6	i	i
COc1ccc(OC)c(/C=N/NC(=O)c2[nH]ncc2Br)c1	i	21	i	i
Cc1[nH]nc2c1-c1nc3ccccc3nc1C(C)(C)C2	i	i	i	i

Assay outcomes deposited in PubChem by Sanford-Burnham Center for Chemical Genomics.
